From PubChem BioAssay
FLuc inhib CS: counter-screen for luciferase assay inhibitors: firefly luciferase inhibition. 200,000 tested, 1.5% active. ATPLite firefly luciferase biochemical luminescence, 10 min. P08659. inhibition, % at 10 µM;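 active means inhibition above about 50% when tested at 10 µM, limit read from the data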
Target sequence (P08659 whole entry, looked up): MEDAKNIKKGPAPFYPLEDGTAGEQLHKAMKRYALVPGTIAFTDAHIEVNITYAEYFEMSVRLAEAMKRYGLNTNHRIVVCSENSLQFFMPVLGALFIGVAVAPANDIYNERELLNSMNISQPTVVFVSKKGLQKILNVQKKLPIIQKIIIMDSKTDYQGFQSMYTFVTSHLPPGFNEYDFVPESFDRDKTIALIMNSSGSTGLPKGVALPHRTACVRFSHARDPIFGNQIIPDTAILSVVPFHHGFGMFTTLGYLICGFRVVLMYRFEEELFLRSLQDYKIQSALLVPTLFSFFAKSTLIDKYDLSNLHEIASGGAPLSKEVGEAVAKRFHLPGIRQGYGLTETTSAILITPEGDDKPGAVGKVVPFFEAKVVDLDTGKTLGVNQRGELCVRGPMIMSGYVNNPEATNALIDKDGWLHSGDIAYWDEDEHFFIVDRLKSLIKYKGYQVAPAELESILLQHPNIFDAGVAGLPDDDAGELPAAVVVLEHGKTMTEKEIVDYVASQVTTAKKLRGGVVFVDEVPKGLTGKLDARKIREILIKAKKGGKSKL
FLuc act counter: affects firefly luciferase, flagging false hits in luciferase stimulation screens | P08659 | ATPlite luciferase biochemical, luminescence, 10 min; 0 = ATP-free wells, 1 = DMSO control | activation factor at 10 µM | 200,000 tested, under 10 active | AID 1027;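 active means luciferase activation factor, scaled between plate controls, of at least 2 with compound at 10 µM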
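test system = cell-free luciferase reagent | medium = PBS as buffer for the ATP substrate | dosing = test compounds dosed from 2 mM stocks in 100% DMSO | incubation = 10 min at ambient temperature | detection = luminescence measurement of luciferase light output | benchmarks = low control with PBS replacing ATP, high control enzyme plus ATP without compound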
STAT1 activator: increases IFN-gamma driven STAT1 reporter signal; NIH 3T3 STAT1-luciferase reporter, luminescence; 100% = IFN-gamma alone, no compound; activation (% of control), % at 5.5 µM; 200,000 tested, 2.6% active; AID 932;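 active means activation above the screen-wide mean activation plus 3 SD, cut at about 130% in these data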;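 further: raw ratio to IFN-gamma control signal so 100% means no change and 0% no light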
NF-kB neuron act: compounds increasing NF-kB expression in human neuronal cells; 190,000 tested, 1.6% active; NF-kB reporter expression; active compounds read high; fold change at 12.5 µM; in the data active means fold change above about 3.3
APP 5'UTR act: activates APP 5'UTR luciferase reporter; AID 1276; activation, % at 2 µM; SH-SY5Y APP 5'UTR luciferase reporter, luminescence; zero percent = DMSO vehicle wells; 190,000 tested, 1% active;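 active means activation above a set limit, based on mean plus 3 SD of controls, cut at about 140% in these data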
STAT1 activ conf: STAT1 activation, confirmation assay; activation (% of control), % at 5.7 µM; 1,200 tested, 97% active; NIH 3T3 STAT1-luciferase reporter, IFN-gamma potentiation, luminescence; 100% = IFN-gamma EC80 alone, no compound; shares compounds with STAT1 activator;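 active means activation above a set limit carried over from the earlier primary STAT1 screen, cut at about 140% in these data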;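 further: simple ratio to median IFN-gamma plus DMSO wells so 0% means no light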
NFkB act: counter-screen for STAT1 activators: NF-kappaB activation; HEK293T NF-kB luciferase reporter, TNF-alpha stimulated, luminescence; 100% = TNF-alpha with vehicle only; shares compounds with STAT1 activator; 1,200 tested, 43% active; activation (% of control), % at 5.7 µM; AID 1306;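 active means activation above the mean of solvent-only control wells plus 3 SD, set per campaign, cut at about 130% in these data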;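 further: TNF-alpha given at a submaximal dose yielding about 80% of full reporter signal; values are well signal over median control so 100% means no change and 0% no light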
STAT3 act STAT1c: counter-screen for STAT1 activators: human STAT3 activation. AID 1316. U3A cells STAT3-luciferase reporter, IL-6, luminescence; cells lack STAT1; 100 = IL-6 alone, no compound effect. activation (% of control), % at 5.7 µM. shares compounds with STAT1 activator. 1,200 tested, 46% active;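 active means activation above the solvent-only control well mean plus 3 SD, set per plate batch, cut at about 110% in these data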;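 further: 0% = no luminescence and 100% = median IL-6 plus DMSO wells; higher means more STAT3 reporter activation so hits are non-selective activators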
Active calls of the source: *. A selection: hits, their analogues and other compounds. The true share with any hit is near 4.1%.

Screening CCc1ccc(-c2cc(N)n(-c3ccccc3)n2)cc1 returned FLuc inhib CS 82*, FLuc act counter 0.2, STAT1 activator 172*, NF-kB neuron act 11*, APP 5'UTR act 242*, STAT1 activ conf 195*, NFkB act 146* and STAT3 act STAT1c 103.
For O=C(c1cc(-c2ccc(Cl)c(Cl)c2)on1)N1CCCCC1 the results were FLuc inhib CS 2, FLuc act counter 1, STAT1 activator 159*, NF-kB neuron act 3.2, APP 5'UTR act 37, STAT1 activ conf 188*, NFkB act 137* and STAT3 act STAT1c 114*.
For COc1cc(OC)cc(-c2nc3ccccc3c(=O)o2)c1 the results were FLuc inhib CS 8, FLuc act counter 0.9, STAT1 activator 100, NF-kB neuron act 1.2 and APP 5'UTR act 8.
For Cc1ccc(/C=C/C(=O)N2CCCC(C)C2)cc1 (stereo unspecified) the results were FLuc inhib CS 75*, FLuc act counter 0.3, STAT1 activator 168*, NF-kB neuron act 4.5*, APP 5'UTR act 125, STAT1 activ conf 193*, NFkB act 124 and STAT3 act STAT1c 101.
C/C(Cl)=C\Cn1c(O)c(N=NC(N)=S)c2ccccc21 was read as FLuc inhib CS -6, FLuc act counter 1.1, STAT1 activator 108, NF-kB neuron act 0.78 and APP 5'UTR act -11.
Screening CCc1nc2ccccc2[nH]1 returned FLuc inhib CS -1, FLuc act counter 1, STAT1 activator 101, NF-kB neuron act 1.2 and APP 5'UTR act 11.
Screening CN(C)c1ccc(-c2ccncc2)cc1 returned FLuc inhib CS 2 and FLuc act counter 1.
Screening CC(C)NC(=O)COC(=O)CNC(=O)c1cc(Cl)cc([N+](=O)[O-])c1 returned FLuc inhib CS -1, FLuc act counter 1, STAT1 activator 106, NF-kB neuron act 0.81 and APP 5'UTR act 19.
`CCN(CC)c1nc(-c2nn[nH]n2)nc(N(CC)CC)n1` gave FLuc inhib CS -5, FLuc act counter 1, STAT1 activator 100, NF-kB neuron act 0.89 and APP 5'UTR act -7.
For N#CC1(c2ccc(NC(=O)c3ccccc3F)cc2)CCCC1 the results were FLuc inhib CS 64*, FLuc act counter 0.4, STAT1 activator 161*, NF-kB neuron act 11*, APP 5'UTR act 145*, STAT1 activ conf 228*, NFkB act 133 and STAT3 act STAT1c 104.
Screening Nc1c(C(=O)C2CC2)sc2nc3c(cc12)CCC3 returned FLuc inhib CS 19, FLuc act counter 0.8, STAT1 activator 162*, NF-kB neuron act 5.4*, APP 5'UTR act 120, STAT1 activ conf 189*, NFkB act 135* and STAT3 act STAT1c 108.
`CC(C)C(C(=O)NC1=NCCS1)c1ccc(Cl)cc1` (stereo unspecified) gave FLuc inhib CS 2, FLuc act counter 1, STAT1 activator 100, NF-kB neuron act 1.1 and APP 5'UTR act 4.
Screening CC1CCCC(C)N1S(=O)(=O)c1ccc(S(=O)(=O)NCc2ccccc2)cc1 (stereo unspecified) returned FLuc inhib CS -2, FLuc act counter 1, STAT1 activator 105, NF-kB neuron act 1.6 and APP 5'UTR act 7.
For Cc1ccc(C2=Nc3cccnc3C(c3ccccc3)=NN2)cc1 the results were FLuc inhib CS 1, FLuc act counter 1, STAT1 activator 156*, NF-kB neuron act 2.6, APP 5'UTR act 113, STAT1 activ conf 202*, NFkB act 143* and STAT3 act STAT1c 115*.
Screening Nc1c(C(=O)c2ccccc2)oc2ccc(Br)cc12 returned FLuc inhib CS 4, FLuc act counter 1, STAT1 activator 155*, NF-kB neuron act 4*, APP 5'UTR act 124, STAT1 activ conf 188*, NFkB act 136* and STAT3 act STAT1c 130*.
Cc1nc2ccc3nc(NC(=O)c4ccco4)sc3c2s1 was read as STAT1 activator 164*, APP 5'UTR act 125, STAT1 activ conf 170*, NFkB act 127 and STAT3 act STAT1c 109.
`FC(F)(F)c1cnc2c(-c3ccccc3)n[nH]c2c1` gave FLuc inhib CS -2, FLuc act counter 1, STAT1 activator 161*, NF-kB neuron act 1.8, APP 5'UTR act 47, STAT1 activ conf 137*, NFkB act 110 and STAT3 act STAT1c 102.
Screening COC(=O)CSc1nc2cc(C)ccc2cc1C#N returned FLuc inhib CS -1, FLuc act counter 1, STAT1 activator 156*, NF-kB neuron act 6.3*, APP 5'UTR act 138*, STAT1 activ conf 224*, NFkB act 142* and STAT3 act STAT1c 106.
`CC(C)(C)C1=CC(=O)C(=O)C(C(C)(C)C)=C1` gave FLuc inhib CS 14, FLuc act counter 0.9, STAT1 activator 95, NF-kB neuron act 1.2 and APP 5'UTR act -47.
Screening CCn1c(C)nc2cc(C(=O)OC(C(F)(F)C(F)F)C(F)(F)C(F)F)ccc21 returned FLuc inhib CS 2, FLuc act counter 1, STAT1 activator 182*, NF-kB neuron act 0.9, APP 5'UTR act -2, STAT1 activ conf 182*, NFkB act 120 and STAT3 act STAT1c 115*.
COc1ccccc1NC(=O)N1CCCC(c2nc3c(nnn3Cc3ccc(C)cc3)c(=O)[nH]2)C1 (stereo unspecified) was read as FLuc inhib CS -3, FLuc act counter 1, STAT1 activator 106, NF-kB neuron act 1.1 and APP 5'UTR act -2.
`Cc1ccc(NC2=NCC(Cc3ccc(Br)cc3)S2)cc1` (stereo unspecified) gave FLuc inhib CS -8, FLuc act counter 1.1, STAT1 activator 93, NF-kB neuron act 0.88 and APP 5'UTR act 15.
Screening CCOc1ccc(C(=O)Nc2ccc(Cl)cn2)cc1Cl returned FLuc inhib CS 5, FLuc act counter 1, STAT1 activator 158*, NF-kB neuron act 4.9*, APP 5'UTR act 153*, STAT1 activ conf 188*, NFkB act 137* and STAT3 act STAT1c 99.
`COc1cccc(NC(=O)COC(=O)c2nc3nccc(C)n3n2)c1` gave FLuc inhib CS -3, FLuc act counter 1, STAT1 activator 99, NF-kB neuron act 1.4 and APP 5'UTR act 8.
